# Measured values as given in ChEMBL document CHEMBL1155167, “Fluoroquinolone resistance in atypical pneumococci and oral streptococci: evidence of horizontal gene transfer of fluoroquinolone resistance determinants from Streptococcus pneumoniae” (2007).
# Legend:
# Streptococcus pneumoniae [1] = assay: Antimicrobial activity against Streptococcus pneumoniae L12 with gyrA Ser81Phe, parC Ser79 Phe and parE Ile460Val mutation by broth dilution method
# Streptococcus pneumoniae [2] = assay: Antimicrobial activity against Streptococcus pneumoniae L5 with parE Ile460Val mutation by broth dilution method
# Streptococcus mitis [3] = assay: Antimicrobial activity against Streptococcus mitis ATCC 49456 with gyrA Ser114Gly, and parC Ser52Gly, Asn91Asp, Glu135Asp mutation by broth dilution method; format: functional
# Procedure, shortened: (§1)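 Ciprofloxacin and levofloxacin MICs were determined by broth dilution following CLSI (formerly NCCLS) guidance. S. pneumoniae ATCC 6303 and ATCC 49619 served as control strains. Reference strains were S. mitis ATCC 49456 and S. oralis ATCC 10557. The clinical isolates came from patients at a Hong Kong teaching hospital.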
# Streptococcus mitis [4] = assay: Antimicrobial activity against Streptococcus mitis HK651 with gyrA Ser114Gly, and parC Ser52Gly, Asn91Asp mutation by broth dilution method; format: functional; procedure, shortened: as §1
# Streptococcus pneumoniae [5] = assay: Antimicrobial activity against atypical Streptococcus pneumoniae L1 with gyrA Ser81Phe and parC Ser79Phe, Glu96Asp, Lys197Asn mutation by broth dilution method
# Streptococcus viridans [6] = assay: Antimicrobial activity against Viridans streptococcus L19 with gyrA Ser114Gly, gyrB Ser494Thr, parC Ser52Gly, Asn91Asp and parE Ile460Val mutation by broth dilution method; format: functional; procedure, shortened: as §1
# Streptococcus oralis [7] = assay: Antimicrobial activity against Streptococcus oralis HK51with gyrA Ser114Gly, and parC Ser52Gly, Asn91Asp mutation by broth dilution method; format: functional; procedure, shortened: as §1
# Streptococcus viridans [8] = assay: Antimicrobial activity against Viridans streptococcus L21 with gyrB Ser494Thr and parC Lys137Asn mutation by broth dilution method; format: functional; procedure, shortened: as §1
# Streptococcus mitis [9] = assay: Antimicrobial activity against Streptococcus mitis HK29 with gyrA Ser114Gly, and parC Ser52Gly, Asn91Asp mutation by broth dilution method; format: functional; procedure, shortened: as §1
# Streptococcus viridans [10] = assay: Antimicrobial activity against Viridans streptococcus L2 with gyrA Ser114Gly, gyrB Ser494Thr and parC Ser52Gly, Asn91Asp mutation by broth dilution method; format: functional; procedure, shortened: as §1
# Streptococcus oralis [11] = assay: Antimicrobial activity against Streptococcus oralis HK232 with gyrA Ser114Gly, and parC Ser52Gly, Asn91Asp mutation by broth dilution method; format: functional; procedure, shortened: as §1
# Streptococcus mitis [12] = assay: Antimicrobial activity against Streptococcus mitis HK677 with gyrA Ser81Leu, Ser114Gly, gyrB Ser494Thr, parC Ser52Gly, Asp83Tyr, Asn91Asp and parE Arg447Ser mutation by broth dilution method; format: functional; procedure, shortened: as §1
# Streptococcus oralis [13] = assay: Antimicrobial activity against Streptococcus oralis HK122 with gyrA Ser114Gly, and parC Ser52Gly, Asn91Asp mutation by broth dilution method; format: functional; procedure, shortened: as §1
# Streptococcus oralis [14] = assay: Antimicrobial activity against Streptococcus oralis HK386 with gyrA Ser114Gly, and parC Ser52Gly, Asn91Asp mutation by broth dilution method; format: functional; procedure, shortened: as §1
# Streptococcus mitis [15] = assay: Antimicrobial activity against Streptococcus mitis HK125807 with gyrA Ser114Gly, and parC Ser52Gly, Asn91Asp mutation by broth dilution method; format: functional; procedure, shortened: as §1
# Streptococcus oralis [16] = assay: Antimicrobial activity against Streptococcus oralis HK619 with gyrA Ser114Gly, and parC Ser52Gly, Asn91Asp mutation by broth dilution method; format: functional; procedure, shortened: as §1
# Streptococcus oralis [17] = assay: Antimicrobial activity against Streptococcus oralis HK62 with gyrA Ser114Gly, and parC Ser52Gly, Asn91Asp mutation by broth dilution method; format: functional; procedure, shortened: as §1
# Streptococcus mitis [18] = assay: Antimicrobial activity against Streptococcus mitis HK137453 with gyrA Ser114Gly, and parC Ser52Gly, Asn91Asp mutation by broth dilution method; format: functional; procedure, shortened: as §1
# Streptococcus viridans [19] = assay: Antimicrobial activity against Viridans streptococcus L7 with gyrA Ser114Gly, gyrB Ser494Thr and parC Ser52Gly, Asn91Asp mutation by broth dilution method; format: functional; procedure, shortened: as §1
# Streptococcus pneumoniae [20] = assay: Antimicrobial activity against Streptococcus pneumoniae L24 with gyrA Ser81Phe, gyrB Ser494Thr, parC Asp83Asn, Lys137Asn and parE Ile460Val mutation by broth dilution method
# Streptococcus oralis [21] = assay: Antimicrobial activity against Streptococcus oralis ATCC 10557 with gyrA Ser114Gly, and parC Ser52Gly, Asn91Asp mutation by broth dilution method; format: functional; procedure, shortened: as §1
# Streptococcus pneumoniae [22] = assay: Antimicrobial activity against Streptococcus pneumoniae L13 with parC Asp83Tyr and parE Ile460Val mutation by broth dilution method
# Streptococcus oralis [23] = assay: Antimicrobial activity against Streptococcus oralis HK754 with gyrA Ser81Leu, Ser114Gly, gyrB Ser494Thr, parC Ser52Gly, Asp83Tyr, Asn91Asp and parE Arg447Ser mutation by broth dilution method; format: functional; procedure, shortened: as §1
# Streptococcus viridans [24] = assay: Antimicrobial activity against Viridans streptococcus L16 with gyrA Ser114Gly, gyrB Ser494Thr and parC Ser52Gly, Asn91Asp mutation by broth dilution method; format: functional; procedure, shortened: as §1
# Streptococcus mitis [25] = assay: Antimicrobial activity against Streptococcus mitis HK188 with gyrA Ser114Gly, and parC Ser52Gly, Asn91Asp, Glu135Asp mutation by broth dilution method; format: functional; procedure, shortened: as §1
# Streptococcus oralis [26] = assay: Antimicrobial activity against Streptococcus oralis HK300 with gyrA Ser114Gly, and parC Ser52Gly, Asn91Asp mutation by broth dilution method; format: functional; procedure, shortened: as §1
# Streptococcus pneumoniae [27] = assay: Antimicrobial activity against atypical Streptococcus pneumoniae L27 with parC Ser52Gly, Asn91Asp, Glu135Asp mutation by broth dilution method
# Streptococcus pneumoniae [28] = assay: Antimicrobial activity against Streptococcus pneumoniae L15 with parC Asp83Asn Lys137Asn and parE Ile460Val mutation by broth dilution method
# Streptococcus oralis [29] = assay: Antimicrobial activity against Streptococcus oralis HK123 with gyrA Ser114Gly, and parC Ser52Gly, Asn91Asp mutation by broth dilution method; format: functional; procedure, shortened: as §1
# Streptococcus viridans [30] = assay: Antimicrobial activity against Viridans streptococcus L18 with gyrA Ser114Gly, Asp142Asn, gyrB Ser494Thr and parE Ile460Val mutation by broth dilution method; format: functional; procedure, shortened: as §1
# Streptococcus oralis [31] = assay: Antimicrobial activity against Streptococcus oralis HK312 with gyrA Ser114Gly, and parC Ser52Gly, Asn91Asp mutation by broth dilution method; format: functional; procedure, shortened: as §1
# Streptococcus oralis [32] = assay: Antimicrobial activity against Streptococcus oralis HK816 with gyrA Ser81Leu, Ser114Gly and parC Ser52Gly, Ser79Tyr, Asn91Asp mutation by broth dilution method; format: functional; procedure, shortened: as §1
# Streptococcus oralis [33] = assay: Antimicrobial activity against Streptococcus oralis HK587 with gyrA Ser114Gly, and parC Ser52Gly, Asn91Asp mutation by broth dilution method; format: functional; procedure, shortened: as §1
# Streptococcus oralis [34] = assay: Antimicrobial activity against Streptococcus oralis HK271 with gyrA Ser114Gly, and parC Ser52Gly, Asn91Asp mutation by broth dilution method; format: functional; procedure, shortened: as §1
# Streptococcus pneumoniae [35] = assay: Antimicrobial activity against atypical Streptococcus pneumoniae L10 with gyrA Ser81Phe and parC Lys197Asn mutation by broth dilution method
smiles,measurement,setting,value
O=C(O)c1cn(C2CC2)c2cc(N3CCNCC3)c(F)cc2c1=O [CIPROFLOXACIN],MIC,Streptococcus pneumoniae [1],64 µg/mL
same,MIC,Streptococcus pneumoniae [2],4 µg/mL
same,MIC,Streptococcus mitis [3],1 µg/mL
same,MIC,Streptococcus mitis [4],1 µg/mL
same,MIC,Streptococcus pneumoniae [5],> 32 µg/mL
same,MIC,Streptococcus viridans [6],4 µg/mL
same,MIC,Streptococcus oralis [7],4 µg/mL
same,MIC,Streptococcus viridans [8],16 µg/mL
same,MIC,Streptococcus mitis [9],4 µg/mL
same,MIC,Streptococcus viridans [10],4 µg/mL
same,MIC,Streptococcus oralis [11],2 µg/mL
same,MIC,Streptococcus mitis [12],128 µg/mL
same,MIC,Streptococcus oralis [13],4 µg/mL
same,MIC,Streptococcus oralis [14],4 µg/mL
same,MIC,Streptococcus mitis [15],2 µg/mL
same,MIC,Streptococcus oralis [16],4 µg/mL
same,MIC,Streptococcus oralis [17],4 µg/mL
same,MIC,Streptococcus mitis [18],2 µg/mL
same,MIC,Streptococcus viridans [19],4 µg/mL
same,MIC,Streptococcus pneumoniae [20],≥ 16 µg/mL
same,MIC,Streptococcus oralis [21],2 µg/mL
same,MIC,Streptococcus pneumoniae [22],4 µg/mL
same,MIC,Streptococcus oralis [23],128 µg/mL
same,MIC,Streptococcus viridans [24],4 µg/mL
same,MIC,Streptococcus mitis [25],1 µg/mL
same,MIC,Streptococcus oralis [26],4 µg/mL
same,MIC,Streptococcus pneumoniae [27],4 µg/mL
same,MIC,Streptococcus pneumoniae [28],8 µg/mL
same,MIC,Streptococcus oralis [29],4 µg/mL
same,MIC,Streptococcus viridans [30],4 µg/mL
same,MIC,Streptococcus oralis [31],4 µg/mL
same,MIC,Streptococcus oralis [32],32 µg/mL
same,MIC,Streptococcus oralis [33],4 µg/mL
same,MIC,Streptococcus oralis [34],4 µg/mL
same,MIC,Streptococcus pneumoniae [35],4 µg/mL
